Assay results: ChEMBL document CHEMBL1130319, “Preparation, DNA binding, and in vitro cytotoxicity of a pair of enantiomeric platinum(II) complexes, [(R)- and (S)-3-aminohexahydroazepine]dichloroplatinum(II). Crystal structure of the S enantiomer” (J Med Chem, 1997)

Assays:
Type in all cases: functional, cell-based
DU-145 [1] = assay: In vitro cytotoxicity was determined by using cultures of human prostate (DU145) cancer cells by MTT assay
How it was run: (§1)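 Monolayers in RPMI 1640 with 10% FCS, 37 °C, 7.5% CO2/5% O2/85% N2. Trypsinized, 5000 cells/well, 24 h preincubation. Complexes in 0.9% NaCl saline, final 0–200 μM, 96 h exposure; washed. MTT 1 mg/mL in FCS-free medium, 4 h at 37 °C, formazan in 2-propanol, OD 570 nm. Viability % of untreated; 4 or 6 replicates; IR50 from dose-response curves.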

DU-145 [2] = assay: In vitro cytotoxicity was determined by using cultures of human prostate (DU145) cancer cells by SRB assay
How it was run: (§2)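 Cells grown in RPMI 1640/10% FCS under 7.5% CO2, 5% O2. Seeded at 5000 cells/well for 24 h, then given complexes (saline stock diluted in medium) at final 0–200 μM for 96 h. Fixed in cold 10% TCA 30 min at 4 °C, stained with 0.4% SRB in 1% acetic acid 15 min, dye solubilized in 10 mM Tris, A570. Percent of control from 4 or 6 replicates; IR50 read from curves.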

PC-9 [3] = assay: In vitro cytotoxicity was determined by using cultures of human resistant lung (PC9cisR) cancer cells by MTT assay; how it was run: as §1
PC-9 [4] = assay: In vitro cytotoxicity was determined by using cultures of human resistant lung (PC9cisR) cancer cells by SRB assay; how it was run: as §2
PC-9 [5] = assay: In vitro cytotoxicity was determined by using cultures of human lung (PC9) cancer cells by SRB assay; how it was run: as §2
BL13/0 [6] = assay: In vitro cytotoxicity was determined by using cultures of human bladder (BL13/0) cancer cells by MTT assay; how it was run: as §1
BL13/0 [7] = assay: In vitro cytotoxicity was determined by using cultures of human bladder (BL13/0) cancer cells by SRB assay; how it was run: as §2
PC-9 [8] = assay: In vitro cytotoxicity was determined by using cultures of human lung (PC9) cancer cells by MTT assay; how it was run: as §1

Substance | IC50 (DU-145 [1]) | IC50 (DU-145 [2]) | IC50 (PC-9 [3]) | IC50 (PC-9 [4]) | IC50 (PC-9 [5]) | IC50 (BL13/0 [6]) | IC50 (BL13/0 [7]) | IC50 (PC-9 [8])
8,8-platinumdichloro-(6R)-1,7-diazoniabicyclo[4.2.1]nonane | 2.9 µM | 3.3 µM | 16 µM | 27.3 µM | 11 µM | 1.3 µM | 7.2 µM | 5.9 µM
CISPLATIN | 1.8 µM | 1 µM | 11.7 µM | > 17.5 µM |  | 1.9 µM | 9.5 µM | 1.4 µM
